The results in this text go back to ChEMBL document CHEMBL1240500, “Peptidyl alpha-ketoamides with nucleobases, methylpiperazine, and dimethylaminoalkyl substituents as calpain inhibitors” (J Med Chem, 2010).

The target of data set [1] is T1, Calpain-1 catalytic subunit (Sus scrofa, UniProt P35750).
T1 sequence (P35750 whole entry): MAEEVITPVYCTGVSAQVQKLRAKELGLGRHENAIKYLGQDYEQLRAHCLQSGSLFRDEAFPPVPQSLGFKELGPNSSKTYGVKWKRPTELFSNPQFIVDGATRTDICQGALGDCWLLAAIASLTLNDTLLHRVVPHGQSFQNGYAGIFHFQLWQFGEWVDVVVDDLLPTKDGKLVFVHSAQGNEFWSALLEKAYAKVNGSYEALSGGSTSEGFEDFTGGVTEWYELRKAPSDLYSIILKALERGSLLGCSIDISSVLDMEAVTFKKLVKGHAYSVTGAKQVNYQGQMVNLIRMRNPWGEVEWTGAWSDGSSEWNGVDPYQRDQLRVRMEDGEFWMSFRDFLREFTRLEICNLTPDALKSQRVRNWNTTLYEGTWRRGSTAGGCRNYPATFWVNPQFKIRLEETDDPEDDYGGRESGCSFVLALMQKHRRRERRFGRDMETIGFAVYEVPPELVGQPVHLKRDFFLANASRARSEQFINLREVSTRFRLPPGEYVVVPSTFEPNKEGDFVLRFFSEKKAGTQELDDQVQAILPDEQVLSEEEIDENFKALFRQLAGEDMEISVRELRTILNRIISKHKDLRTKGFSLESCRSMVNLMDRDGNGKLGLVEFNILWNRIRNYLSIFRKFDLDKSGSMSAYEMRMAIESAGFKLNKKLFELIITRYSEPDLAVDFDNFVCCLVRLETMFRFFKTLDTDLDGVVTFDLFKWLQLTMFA
Briefly: Inhibition of porcine erythrocyte calpain 1.

Data set [2] deals with Cathepsin B (Homo sapiens, UniProt P07858). Briefly: Inhibition of human liver cathepsin B. A digest of the protocol:
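Human liver cathepsin B was DTT-activated (final 0.4 µM) in 0.1 M NaHPO4 pH 6.0 with 1.25 mM EDTA, 0.01% Brij and <5% DMSO. Cbz-Arg-Arg-AMC was used at 0.5, 0.2 and 0.1 µM, with ≥5 inhibitor concentrations. AMC fluorescence was read at ex 360/em 465 nm. Ki was taken from Dixon plots of 1/v versus [I].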

Data set [3] is described as follows: Drug level in C57BL/6 mouse brain at 24 mg/kg, sc after 2 hrs by HPLC analysis. The class given is ADME, organism-based. On the set-up: dose 24 mg/kg, route subcutaneous. The note with it: read-out: Drug uptake. A digest of the protocol:
(§1)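 7-week-old female C57BL/6 mice (N = 3 per time point) got 24 mg/kg subcutaneously, were perfused with buffered saline at 37 °C, and were killed at 1, 2, 4 or 8 h. Brain was homogenized 5% w/v in water with internal standard spiked in. LC-MS/MS used ESI+ MRM and a Symmetry Shield C18 column. Quantitation was by peak-area ratio against plasma calibration standards.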

In data set [4] the target is T2, Calpain-2 catalytic subunit (Sus scrofa, UniProt P43367).
T2 sequence (P43367 whole entry): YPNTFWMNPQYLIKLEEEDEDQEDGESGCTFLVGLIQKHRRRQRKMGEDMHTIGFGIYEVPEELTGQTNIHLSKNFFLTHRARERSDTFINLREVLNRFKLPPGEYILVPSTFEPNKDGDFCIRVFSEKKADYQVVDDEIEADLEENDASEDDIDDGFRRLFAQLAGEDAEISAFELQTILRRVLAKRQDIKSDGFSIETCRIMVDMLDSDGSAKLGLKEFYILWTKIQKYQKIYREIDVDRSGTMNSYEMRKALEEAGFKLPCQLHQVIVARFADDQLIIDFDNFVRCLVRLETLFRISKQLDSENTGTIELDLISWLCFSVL
Briefly: Inhibition of porcine kidney calpain 2.

The target in data set [5] is T3, Calpain-1 catalytic subunit (Sus scrofa) (UniProt P35750).
T3 sequence (whole entry): T1 sequence (P35750 whole entry)
Briefly: Ratio of compound Ki to AK295 Ki for porcine erythrocyte calpain 1.

The nature of data set [6]: Drug level in C57BL/6 mouse brain at 24 mg/kg, sc after 8 hrs by HPLC analysis. It counts as ADME, organism-based. On the set-up: dose 24 mg/kg, route subcutaneous. The settings on record: read-out: Drug uptake. The gist of the method:
as §1

Data set [7] can be described thus: Drug level in C57BL/6 mouse spleen at 24 mg/kg, sc after 1 hr by HPLC analysis. The class given is ADME, organism-based. The settings on record: read-out: Drug uptake. Also on record: dose 24 mg/kg, route subcutaneous. The gist of the method: (§2)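 7-week-old female C57BL/6 mice got 24 mg/kg subcutaneously (N = 2) or intravenously (N = 3). They were perfused with buffered saline at 37 °C and killed at 1 h. Tissues were homogenized 5% w/v in water with internal standard. LC-MS/MS used ESI+ MRM and a Zorbax Extend C18 column. Concentration came from the analyte/internal-standard area ratio against calibration standards made in undosed control tissue (0.10–1.00 µM). Errors came from repeat injections.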

Data set [8] in a line: Drug level in C57BL/6 mouse liver at 24 mg/kg, sc after 1 hr by HPLC analysis. It counts as ADME, organism-based. The settings on record: read-out: Drug uptake. On the set-up: dose 24 mg/kg, route subcutaneous. A digest of the protocol: as §2
Data set [9] can be described thus: Drug level in C57BL/6 mouse kidney at 24 mg/kg, iv after 1 hr by HPLC analysis. It counts as ADME, organism-based. Also on record: dose 24 mg/kg, route intravenous. The settings on record: read-out: Drug uptake. The gist of the method: as §2
A short description of data set [10]: Drug level in C57BL/6 mouse serum at 24 mg/kg, sc after 1 hr by HPLC analysis. The class given is ADME, organism-based. The settings on record: read-out: Drug uptake. On the set-up: dose 24 mg/kg, route subcutaneous. A digest of the protocol: as §2
Data set [11] can be described thus: Drug level in C57BL/6 mouse heart at 24 mg/kg, sc after 1 hr by HPLC analysis. It counts as ADME, organism-based. On the set-up: dose 24 mg/kg, route subcutaneous. The note with it: read-out: Drug uptake. The gist of the method:
as §2

Data set [12] is described as follows: Drug level in C57BL/6 mouse spleen at 24 mg/kg, iv after 1 hr by HPLC analysis. The note with it: read-out: Drug uptake. On the set-up: dose 24 mg/kg, route intravenous. It counts as ADME, organism-based. A digest of the protocol: as §2
The nature of data set [13]: Drug level in C57BL/6 mouse kidney at 24 mg/kg, sc after 1 hr by HPLC analysis. The settings on record: read-out: Drug uptake. Also on record: dose 24 mg/kg, route subcutaneous. The class given is ADME, organism-based. A digest of the protocol:
as §2

Data set [14] in a line: Drug level in C57BL/6 mouse peripheral nerve at 24 mg/kg, iv after 1 hr by HPLC analysis. It counts as ADME, organism-based. Also on record: dose 24 mg/kg, route intravenous. The note with it: read-out: Drug uptake. A digest of the protocol:
as §2

Data set [15] can be described thus: Drug level in C57BL/6 mouse heart at 24 mg/kg, iv after 1 hr by HPLC analysis. The class given is ADME, organism-based. On the set-up: dose 24 mg/kg, route intravenous. The settings on record: read-out: Drug uptake. A digest of the protocol:
as §2

Data set [16] is described as follows: Drug level in C57BL/6 mouse liver at 24 mg/kg, iv after 1 hr by HPLC analysis. It counts as ADME, organism-based. On the set-up: dose 24 mg/kg, route intravenous. The settings on record: read-out: Drug uptake. The gist of the method:
as §2

The structures appear in SMILES notation.

Usually Ki stands for a dissociation constant, usually derived from enzyme kinetics or from competition with a known ligand. A higher Ki goes with lower affinity. For the compound `CCC(NC(=O)[C@H](CC(C)C)NC(=O)OCc1ccccc1)C(=O)C(=O)NCCCN1CCN(C)CC1` (some centres undefined), the Ki in data set [1] was found to be 640 nM; in data set [2], 1420 nM; in data set [4], 286 nM. Further, the concentration at 2 h in data set [3] amounted to 1140 ng/g.

Turning to `COc1nc(N)c2ncn(CCCNC(=O)C(=O)C(Cc3ccccc3)NC(=O)[C@H](CC(C)C)NC(=O)OCc3ccccc3)c2n1` (some centres undefined), the Ki in data set [1] was found to be 41 nM; in data set [2], 2340 nM; in data set [4], 209 nM. For the same compound, the Ratio in [5] stood at 3.

`CCC(NC(=O)[C@H](CC(C)C)NC(=O)OCc1ccccc1)C(=O)C(=O)NCCCn1cnc2c(N)ncnc21` (some centres undefined): the concentration at 8 h in data set [6] was 1170 ng/g. Besides, the Ki in data set [1] was 53 nM; in data set [2], 800 nM; in [4], 70 nM. For the same compound, the Ratio in data set [5] was determined as 3.

In the case of `CC(C)C[C@H](NC(=O)OCc1ccccc1)C(=O)NC(Cc1ccccc1)C(=O)C(=O)NCCN(C)C` (some centres undefined), the Ki in data set [1] stood at 711 nM; in [2] it was 475000 nM; in data set [4], 3520 nM.

Turning to `CC(C)C[C@H](NC(=O)OCc1ccccc1)C(=O)NC(Cc1ccccc1)C(=O)C(=O)NCCCN(C)C` (some centres undefined), the Ki is 226 nM in data set [1], 75500 nM in [2] and 844 nM in data set [4].

With `CCC(NC(=O)[C@H](CC(C)C)NC(=O)OCc1ccccc1)C(=O)C(=O)NCCCN1CCOCC1` (some centres undefined), the concentration at 1 h in [7] came out at 1380 ng/g; in data set [8], 1550 ng/g; in data set [9], 1820 ng/g; in data set [10], 895 ng/g; in data set [11], 541 ng/g; in [12] it was 1320 ng/g. In addition, the concentration at 1 h in data set [13] came to 936 ng/g; in [14] it was 333 ng/g; in data set [15] it was 561 ng/g; in data set [16], 943 ng/g. The Ki in [1] was 150 nM; in data set [2], 6900 nM; in data set [4] it was 41 nM.

On to `CCC(NC(=O)[C@H](CC(C)C)NC(=O)OCc1ccccc1)C(=O)C(=O)NCCCn1cnc2c(N)nc(OC)nc21` (some centres undefined), for which the Ki was determined as 23 nM in [1], 880 nM in data set [2] and 77 nM in data set [4]. Further, in [5], the Ratio was 3.

`CC(C)C[C@H](NC(=O)OCc1ccccc1)C(=O)NC(Cc1ccccc1)C(=O)C(=O)NCCCn1ccc(N)nc1=O` (some centres undefined): the Ki in data set [1] was 480 nM; in data set [2] it was 440 nM; in data set [4] it was 438 nM.

As to `CCC(NC(=O)[C@H](CC(C)C)NC(=O)OCc1ccccc1)C(=O)C(=O)NCCCn1ccc(N)nc1=O` (some centres undefined), the Ki in data set [1] came to 165 nM; in data set [2], 750 nM; in data set [4] it was 1140 nM.

For the compound `CC(C)C[C@H](NC(=O)OCc1ccccc1)C(=O)NC(Cc1ccccc1)C(=O)C(=O)NCCCN1CCN(C)CC1` (some centres undefined), the Ki in data set [1] amounted to 1370 nM; in data set [2], 111000 nM; in [4], 6360 nM.

In the case of `CC(C)C[C@H](NC(=O)OCc1ccccc1)C(=O)NC(Cc1ccccc1)C(=O)C(=O)NCCCn1cnc2c(N)ncnc21` (some centres undefined), the Ki was 55 nM in data set [1], 1750 nM in data set [2] and 68 nM in data set [4]. The Ratio in data set [5] came out at 3.
